For one test, the system named is P388. Nature of the test: Cytotoxicity against mouse P388 cells after 96 hrs by MTT assay. The note with it: P388, 96 h. The class given is functional, cell-based. The method, boiled down: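 P388 cells grown in RPMI-1640 with 10% FBS, kanamycin and 2-hydroxyethyl disulfide at 37 °C, 5% CO2; seeded at 1 × 10⁴ cells/mL, test solution in RPMI-1640 added, 96 h incubation. MTT (1 mg/mL) added for 3 h, cells dissolved in DMSO after centrifugation; IC₅₀ determined.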

Test [1] addresses T1, Histone-lysine N-methyltransferase SETD7 (Homo sapiens) (UniProt Q8WTS6).
T1 sequence (whole entry): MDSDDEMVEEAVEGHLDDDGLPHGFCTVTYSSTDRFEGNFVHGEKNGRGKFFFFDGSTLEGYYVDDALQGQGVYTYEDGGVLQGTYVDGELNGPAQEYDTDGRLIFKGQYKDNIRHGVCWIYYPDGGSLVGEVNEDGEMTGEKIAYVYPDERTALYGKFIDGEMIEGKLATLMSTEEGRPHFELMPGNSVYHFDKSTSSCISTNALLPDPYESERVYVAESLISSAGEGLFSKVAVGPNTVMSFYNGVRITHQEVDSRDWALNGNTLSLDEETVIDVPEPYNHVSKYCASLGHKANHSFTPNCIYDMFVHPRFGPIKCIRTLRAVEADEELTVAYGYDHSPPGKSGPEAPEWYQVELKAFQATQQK
Description: Inhibition of HMT-set7/9 using S-adenosylmethionine and biotinylated H3 peptide at 100 uM after 1 hr. The method, boiled down:
(§1)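 GST-G9a (200 ng) or His-Set7/9 (931 ng) with BSA preincubated with compound (DMSO) in Tris-HCl pH 8.5 buffer with MgCl₂, KCl, 2-mercaptoethanol, sucrose, 1 h rt; then SAM (50 ng) and biotinylated H3 peptide (50 ng), 37 °C 2 h, boiled. Captured on streptavidin plate; G9a: anti-methylated-lysine antibody, Set7/9: anti-dimethyl-H3K4 antibody; HRP secondary, TMB, A650.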

Test [2] has as its target T2, Histone-lysine N-methyltransferase EHMT2 (Homo sapiens, UniProt Q96KQ7).
T2 sequence (Q96KQ7 whole entry): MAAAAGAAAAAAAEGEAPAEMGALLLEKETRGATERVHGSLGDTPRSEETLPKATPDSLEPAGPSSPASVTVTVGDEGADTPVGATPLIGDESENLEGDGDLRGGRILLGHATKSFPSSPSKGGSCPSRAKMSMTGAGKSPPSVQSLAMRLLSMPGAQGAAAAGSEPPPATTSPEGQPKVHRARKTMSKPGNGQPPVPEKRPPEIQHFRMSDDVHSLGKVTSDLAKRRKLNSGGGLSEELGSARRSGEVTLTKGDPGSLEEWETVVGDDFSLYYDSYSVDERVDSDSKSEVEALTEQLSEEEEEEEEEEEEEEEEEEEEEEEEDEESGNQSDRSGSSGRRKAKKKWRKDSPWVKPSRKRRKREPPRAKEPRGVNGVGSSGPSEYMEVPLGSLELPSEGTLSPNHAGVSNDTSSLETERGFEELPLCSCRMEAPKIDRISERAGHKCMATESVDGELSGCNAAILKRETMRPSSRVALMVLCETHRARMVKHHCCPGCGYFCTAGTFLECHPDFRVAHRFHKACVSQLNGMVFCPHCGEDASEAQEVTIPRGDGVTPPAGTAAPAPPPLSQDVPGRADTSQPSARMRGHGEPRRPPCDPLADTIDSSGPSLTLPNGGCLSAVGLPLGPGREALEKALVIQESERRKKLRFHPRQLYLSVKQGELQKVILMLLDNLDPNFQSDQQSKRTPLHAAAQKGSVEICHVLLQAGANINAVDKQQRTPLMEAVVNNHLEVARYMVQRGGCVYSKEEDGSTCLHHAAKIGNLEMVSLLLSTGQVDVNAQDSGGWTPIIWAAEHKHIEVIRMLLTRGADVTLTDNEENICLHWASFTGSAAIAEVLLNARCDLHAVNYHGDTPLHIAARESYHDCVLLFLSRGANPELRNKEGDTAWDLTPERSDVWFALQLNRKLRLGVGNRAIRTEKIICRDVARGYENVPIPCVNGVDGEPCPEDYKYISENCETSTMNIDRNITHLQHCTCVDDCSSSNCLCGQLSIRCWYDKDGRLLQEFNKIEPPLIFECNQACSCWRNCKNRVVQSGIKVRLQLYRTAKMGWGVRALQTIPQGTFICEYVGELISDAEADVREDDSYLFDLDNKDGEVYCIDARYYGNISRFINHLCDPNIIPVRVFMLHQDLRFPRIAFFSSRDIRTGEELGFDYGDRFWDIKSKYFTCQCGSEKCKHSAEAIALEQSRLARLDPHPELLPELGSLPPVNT
Nature of the test: Inhibition of HMT-G9a using S-adenosylmethionine and biotinylated H3 peptide after 1 hr. The method, boiled down: as §1

These results are taken from ChEMBL document CHEMBL1949536, “Gliotoxin analogues from a marine-derived fungus, Penicillium sp., and their cytotoxic and histone methyltransferase inhibitory activities” (J Nat Prod, 2012).

The source made the active and inactive calls. No cut-off for these calls is given here. Where only a bound is given, the exact number is not on record here.

Regarding `C=C1C(=O)N2[C@H]3C(=CC=C[C@@H]3O)C[C@@]2(SC)C(=O)N1C`, the IC50 in the test with P388 was 3400 nM; in test [2] it was over 100000 nM. For the same compound, the inhibition entry in test [1] is “inactive”.
With `CN1C(=O)[C@]23Cc4ccccc4N2C(=O)[C@@]1(CO)SS3`, the 50% inhibitory concentration (IC50) in the test with P388 came to 58 nM; in test [2] it was 55000 nM. Moreover, in test [1], the inhibition result is “inactive”.
Consider `CN1C(=O)[C@]23Cc4cccc(O)c4N2C(=O)[C@@]1(CO)SS3`, for which the 50% inhibitory concentration (IC50) in the test on P388 was determined as 56 nM; in test [2], 2600 nM. In addition, the inhibition entry in test [1] is “inactive”.
`CS[C@]1(CO)C(=O)N2[C@H]3C(=CC=C[C@@H]3O)C[C@@]2(SC)C(=O)N1C` [BIS(DETHIO)BIS(METHYLTHIO)GLIOTOXIN]: the figures for the IC50 (with P388; in test [2]) were 110 nM and over 100000 nM, respectively. For the same compound, in test [1], the inhibition entry is “inactive”.
In the case of `CS[C@]1(CO)C(=O)N2c3c(O)cccc3C[C@@]2(SC)C(=O)N1C` [DEHYDROBIS(METHYLTHIO)GLIOTOXIN], the concentration for half-maximal inhibition (IC50) stood at 110 nM in the test with P388 and 58000 nM in test [2]. The inhibition result in test [1] was “inactive”.
`CN1C(=O)[C@]23CC4=CC=C[C@H](O)[C@H]4N2C(=O)[C@@]1(CO)SSSS3` [GLIOTOXIN G]: the IC50 in the test with P388 turned out to be 20 nM; in test [2], 2100 nM. In addition, the inhibition result in test [1] is “inactive”.
For `CN1C(=O)[C@]23CC4=CC=C[C@H](O)[C@H]4N2C(=O)[C@@]1(CO)SS3` [GLIOTOXIN] the same measures were 24 nM, 6400 nM and “inactive”.
